Published values collected from several papers.
Target: Serine/threonine-protein kinase N1 (PKN1, Homo sapiens, UniProt Q16512)

| Structure (SMILES) | test | conditions | remaining binding [%] |
| --- | --- | --- | --- |
| O=C(NCC1CCOCC1)c1n[nH]cc1NC(=O)c1c(F)cccc1F | binding, competition with immobilised ligand | 1 µM | 100 |
| CC1CCCN1c1nccc(-c2cnn3ncccc23)n1 (stereo not shown) | binding | 1 µM | 100 |
| O=C(NCCCN1CCOCC1)c1ccc(Nc2nccc(-c3cc4ccccc4s3)n2)cc1 | binding, competition with immobilised ligand | 1 µM | 37 |
| CC1=C(C#N)C(c2ccc3c(c2)c(NC(=O)c2ccccc2C)nn3C)C(C#N)=C(C)N1 | cell-free assay, competition with immobilised ligand | 1 µM | 78 |
| O=C(c1ccc(Nc2nccc(-c3cc4ccccc4s3)n2)cc1)N1CCC(N2CCCC2)CC1 | binding, competition with immobilised ligand | 1 µM | 12 |
| C[C@@H]1CCN(c2nccc(-c3cnn4ncccc34)n2)C1 | binding | 1 µM | 84 |
| CCN1CCN(Cc2ccc(C(=O)Nc3ccc(C)c(Oc4ccc5c(c4)CC(=O)N5)c3)cc2C(F)(F)F)CC1 | binding, competition with immobilised ligand | 1 µM | 100 |
| COc1cnc(Nc2cccc(S(N)(=O)=O)c2)nc1N1CCN(c2ccccc2)CC1 | binding, competition with immobilised ligand | 1 µM | 82 |
| C=CC(=O)N1CCC(C(=O)NCC(=O)N2CCN(c3nc(-c4cnc(N)nc4C(F)F)nc(N4CCOCC4)n3)CC2)CC1 | binding, competition with immobilised ligand | 1 µM | 83 |
| COc1ncc2cc3ccccc3nc2c1C#N | cell-free assay, competition with immobilised ligand | 5 µM | 100 |
| Nc1ncc2c(n1)-c1c([nH]c3ccc(C#CC4CC4)cc13)CCCC2 | binding, competition with immobilised ligand | 1 µM | 78 |
| FC(F)(F)Oc1cccc(-c2cnc3ccc(-c4ccncc4)nn23)c1 | cell-free assay, competition with immobilised ligand | 5 µM | 67 |
| O=C(NS(=O)(=O)c1ccc(NCC2CCOCC2)c([N+](=O)[O-])c1)c1ccc(N2CCN(Cc3ccc(C(F)(F)F)cc3-c3ccc(Cl)cc3)CC2)cc1Oc1cnc2[nH]ccc2c1 | cell-free assay, competition with immobilised ligand | 1 µM | 100 |
| N[C@H]1CCN(c2nccc(-c3cnn4ncccc34)n2)C1 | binding | 1 µM | 86 |
| Cc1cc(C)c(-n2ccn3nc(-c4cccnc4)cc23)cc1NC(=O)c1cc(C#N)cc(S(F)(F)(F)(F)F)c1 | cell-free assay, competition with immobilised ligand | 0.1 µM | 96.7 |
| O=C(c1ccc(Nc2ncc(Cl)c(-c3cc4ccccc4s3)n2)cc1)N1CCC(N2CCCC2)CC1 | binding, competition with immobilised ligand | 1 µM | 3.4 |
| c1cnn2ncc(-c3ccnc(N4CCC45COC5)n3)c2c1 | binding | 1 µM | 87 |
| Cc1nc(N2CC[C@@H](O)C2)ncc1-c1cc(C(F)(F)F)cc2[nH]ncc12 | binding, competition with immobilised ligand | 1 µM | 100 |
| CN(CCCC(F)(F)F)c1nccc(-c2cnn3ncccc23)n1 | binding | 1 µM | 100 |
| COc1ccc2cc(OCC3(C(=O)O)CN(C(=O)c4ccc(F)cc4)C3)ccc2c1 | cell-free assay, competition with immobilised ligand | 1 µM | 100 |
| F[C@@H]1CCN(c2nccc(-c3cnn4ncccc34)n2)C1 | binding | 1 µM | 100 |
| O=C1CCc2cc(Nc3cc(OC4CCOCC4)c([N+](=O)[O-])cc3Cl)ccc2N1 | cell-free assay, competition with immobilised ligand | 1 µM | 100 |
